Laboratory results published in ChEMBL document CHEMBL3616464, “One-pot synthesis of podophyllotoxin-thiourea congeners by employing NH₂SO₃H/NaI: Anticancer activity, DNA topoisomerase-II inhibition, and apoptosis inducing agents” (Bioorg Med Chem Lett, 2015).
Active and inactive are the calls of the source. The calls are words filed in the database; no cut-off is given here.

Key:
[1] = test system: A549; assay: Cytotoxicity against human A549 cells after 48 hrs by MTT assay; type: functional, cell-based; settings: A549, 48 h
[2] = test system: LNCaP; assay: Cytotoxicity against human LNCAP cells at 100 uM after 48 hrs by MTT assay; type: functional, cell-based
[3] = test system: HGC; assay: Cytotoxicity against human HGC cells at 100 uM after 48 hrs by MTT assay; type: functional, cell-based
[4] = test system: MDA-MB-231; assay: Cytotoxicity against human MDA-MB-231 cells at 100 uM after 48 hrs by MTT assay; type: functional, cell-based
[5] = test system: A549; assay: Cytotoxicity against human A549 cells at 100 uM after 48 hrs by MTT assay; type: functional, cell-based
[6] = test system: DU-145; assay: Cytotoxicity against human DU145 cells at 100 uM after 48 hrs by MTT assay; type: functional, cell-based
[7] = Cytotoxicity against human RWPE1 cells at 100 uM after 48 hrs by MTT assay; type: cell-based; settings: rwpe-1, 48 h
[8] = test system: DU-145; assay: Cytotoxicity against human DU145 cells after 48 hrs by MTT assay; type: functional, cell-based; settings: DU-145, 48 h
[9] = Cytotoxicity against human RWPE1 cells after 48 hrs by MTT assay; type: cell-based; settings: RWPE-1, 48 h
[10] = test system: LNCaP; assay: Cytotoxicity against human LNCAP cells after 48 hrs by MTT assay; type: functional, cell-based
[11] = Cytotoxicity against human HGC cells after 48 hrs by MTT assay; type: functional, cell-based
[12] = test system: MDA-MB-231; assay: Cytotoxicity against human MDA-MB-231 cells after 48 hrs by MTT assay; type: functional, cell-based; settings: MDA-MB-231, 48 h
[13] = Therapeutic index, ratio of IC50 for human RWPE1 cells to IC50 for human DU145 cells; type: cell-based; settings: RWPE1 cells versus DU145 cells, read-out: Ratio IC50
In short: (§1)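 Selectivity expressed as the fold by which the IC50 in normal prostate epithelial RWPE-1 cells exceeds the IC50 in the prostate cancer line (DU-145 or LNCaP).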

[14] = target: DNA topoisomerase 2-alpha (Homo sapiens) (UniProt P11388); assay: Inhibition of topoisomerase-2 (unknown origin) using kDNA assessed as increase of catenated kDNA level at 100 uM after 10 mins using ethidium bromide staining by agarose gel electrophoresis
Chain of DNA topoisomerase 2-alpha (Homo sapiens) (P11388 whole entry): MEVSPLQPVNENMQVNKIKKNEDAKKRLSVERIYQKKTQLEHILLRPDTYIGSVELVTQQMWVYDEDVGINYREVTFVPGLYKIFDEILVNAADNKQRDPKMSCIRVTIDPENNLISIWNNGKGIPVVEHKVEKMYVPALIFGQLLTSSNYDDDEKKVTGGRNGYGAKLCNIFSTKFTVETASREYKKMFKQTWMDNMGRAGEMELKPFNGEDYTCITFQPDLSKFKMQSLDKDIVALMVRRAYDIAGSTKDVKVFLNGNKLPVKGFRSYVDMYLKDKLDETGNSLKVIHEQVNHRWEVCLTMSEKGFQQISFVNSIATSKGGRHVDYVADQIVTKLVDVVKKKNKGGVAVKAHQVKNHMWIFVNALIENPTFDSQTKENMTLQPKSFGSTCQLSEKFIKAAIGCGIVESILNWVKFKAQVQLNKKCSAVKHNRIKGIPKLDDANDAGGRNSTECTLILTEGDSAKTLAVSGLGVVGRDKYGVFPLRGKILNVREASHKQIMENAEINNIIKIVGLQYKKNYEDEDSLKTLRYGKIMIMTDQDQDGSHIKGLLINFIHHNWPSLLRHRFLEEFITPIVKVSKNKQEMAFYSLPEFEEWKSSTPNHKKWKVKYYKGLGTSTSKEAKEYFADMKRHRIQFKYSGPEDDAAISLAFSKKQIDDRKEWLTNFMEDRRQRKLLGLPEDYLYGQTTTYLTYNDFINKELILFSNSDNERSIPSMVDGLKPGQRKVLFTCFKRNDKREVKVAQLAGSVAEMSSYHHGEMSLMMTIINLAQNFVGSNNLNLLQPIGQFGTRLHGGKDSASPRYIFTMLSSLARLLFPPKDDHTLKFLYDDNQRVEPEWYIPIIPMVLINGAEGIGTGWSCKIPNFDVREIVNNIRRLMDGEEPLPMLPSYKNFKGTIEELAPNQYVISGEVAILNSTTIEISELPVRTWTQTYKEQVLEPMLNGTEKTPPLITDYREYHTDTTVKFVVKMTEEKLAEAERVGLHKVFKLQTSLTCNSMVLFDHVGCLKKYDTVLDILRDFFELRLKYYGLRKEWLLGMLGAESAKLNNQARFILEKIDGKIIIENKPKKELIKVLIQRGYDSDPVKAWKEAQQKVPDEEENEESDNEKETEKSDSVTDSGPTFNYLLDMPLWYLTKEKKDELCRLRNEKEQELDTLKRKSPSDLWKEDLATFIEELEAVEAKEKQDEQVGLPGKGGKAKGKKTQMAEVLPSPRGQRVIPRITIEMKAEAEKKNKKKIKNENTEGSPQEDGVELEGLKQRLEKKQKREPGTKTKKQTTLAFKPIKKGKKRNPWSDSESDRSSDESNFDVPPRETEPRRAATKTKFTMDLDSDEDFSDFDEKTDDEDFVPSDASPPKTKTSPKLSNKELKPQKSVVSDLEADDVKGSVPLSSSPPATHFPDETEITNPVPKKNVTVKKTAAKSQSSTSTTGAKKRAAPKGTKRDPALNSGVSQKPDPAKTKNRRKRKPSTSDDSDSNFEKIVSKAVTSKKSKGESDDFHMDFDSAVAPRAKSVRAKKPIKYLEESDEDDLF
In short: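 Drug-screening kit decatenation assay: catenated DNA incubated with topoisomerase II (5 units) and test agent, with etoposide as reference. Products were resolved by gel and visualised. Inhibition was judged by catenated DNA remaining in the wells, compared with nicked circular, relaxed circular or linear DNA forms.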

[15] = Therapeutic index, ratio of IC50 for human RWPE1 cells to IC50 for human LNCAP cells; type: cell-based; settings: RWPE1 cells versus LNCAP cells, read-out: Ratio IC50; in short: as §1

| SMILES | IC50 [1] [µM] | Activity [2] | Activity [3] | Activity [4] | Activity [5] | Activity [6] | Activity [7] | IC50 [8] [µM] | IC50 [9] [µM] | IC50 [10] [µM] | IC50 [11] [µM] | IC50 [12] [µM] | selectivity ratio [13] | inhibition [14] | selectivity ratio [15] |
| --- | --- | --- | --- | --- | --- | --- | --- | --- | --- | --- | --- | --- | --- | --- | --- |
| COc1cc([C@@H]2c3cc4c(cc3[C@H](O)[C@H]3COC(=O)[C@H]23)OCO4)cc(OC)c1OC [PODOFILOX] | 129 | – | – | – | – | – | – | – | – | – | – | – | – | – | – |
| COc1cc([C@@H]2c3cc4c(cc3[C@@H](NC(=S)Nc3ccc(F)cc3)[C@H]3COC(=O)[C@H]23)OCO4)cc(OC)c1OC | – | inactive | inactive | inactive | inactive | inactive | Non-toxic | – | – | – | – | – | – | – | – |
| COc1cc([C@@H]2c3cc4c(cc3[C@@H](NC(=S)Nc3ccc(C(C)C)cc3)[C@H]3COC(=O)[C@H]23)OCO4)cc(OC)c1OC | 62 | – | – | – | – | – | – | 59.9 | > 100 | 84.8 | > 100 | > 100 | – | – | – |
| COc1ccc(NC(=S)N[C@@H]2c3cc4c(cc3[C@@H](c3cc(OC)c(OC)c(OC)c3)[C@H]3C(=O)OC[C@@H]32)OCO4)cc1OC | 65.5 | – | – | – | – | – | – | 58.8 | > 100 | > 100 | 23.7 | > 100 | – | – | – |
| COc1cc([C@@H]2c3cc4c(cc3[C@@H](O[C@@H]3O[C@@H]5CO[C@@H](C)O[C@H]5[C@H](O)[C@H]3O)[C@H]3COC(=O)[C@H]23)OCO4)cc(OC)c1O [ETOPOSIDE] | 38.5 | – | – | – | – | – | – | 5.21 | 27.6 | 50.3 | 10.9 | 49.4 | 5.3 | Active | – |
| COc1ccc(OC)c(NC(=S)N[C@@H]2c3cc4c(cc3[C@@H](c3cc(OC)c(OC)c(OC)c3)[C@H]3C(=O)OC[C@@H]32)OCO4)c1 | – | inactive | inactive | inactive | inactive | inactive | Non-toxic | – | – | – | – | – | – | – | – |
| COc1cc([C@@H]2c3cc4c(cc3[C@@H](NC(=S)Nc3c(C)cc(C)cc3C)[C@H]3COC(=O)[C@H]23)OCO4)cc(OC)c1OC | – | – | – | – | inactive | – | – | 10.6 | 71.7 | 39.8 | 60.3 | 19.4 | 6.8 | – | 1.8 |
| COc1cc([C@@H]2c3cc4c(cc3[C@@H](NC(=S)Nc3ccc([N+](=O)[O-])cc3)[C@H]3COC(=O)[C@H]23)OCO4)cc(OC)c1OC | 44 | – | – | – | – | – | – | 7.89 | 56.7 | 53.1 | 69.6 | 31.8 | 7.2 | – | – |
| COc1cc([N+](=O)[O-])ccc1NC(=S)N[C@@H]1c2cc3c(cc2[C@@H](c2cc(OC)c(OC)c(OC)c2)[C@H]2C(=O)OC[C@@H]21)OCO3 | – | inactive | inactive | inactive | inactive | inactive | Non-toxic | – | – | – | – | – | – | – | – |
| COc1cc([C@@H]2c3cc4c(cc3[C@@H](NC(=S)Nc3cccc(C(F)(F)F)c3)[C@H]3COC(=O)[C@H]23)OCO4)cc(OC)c1OC | – | – | – | – | inactive | – | – | 21 | > 100 | 22.2 | 12.9 | 17.9 | – | – | – |
| COc1cc([C@@H]2c3cc4c(cc3[C@@H](NC(=S)Nc3cccc(F)c3)[C@H]3COC(=O)[C@H]23)OCO4)cc(OC)c1OC | – | inactive | inactive | inactive | inactive | inactive | Non-toxic | – | – | – | – | – | – | – | – |
| COc1ccc(NC(=S)N[C@@H]2c3cc4c(cc3[C@@H](c3cc(OC)c(OC)c(OC)c3)[C@H]3C(=O)OC[C@@H]32)OCO4)c([N+](=O)[O-])c1 | 35.1 | – | – | – | – | – | – | 12.2 | 78.4 | 25.6 | 33.4 | 39.8 | 6.4 | – | 3.1 |
| COc1cc([C@@H]2c3cc4c(cc3[C@@H](NC(=S)Nc3ccc(OCc5ccccc5)cc3)[C@H]3COC(=O)[C@H]23)OCO4)cc(OC)c1OC | – | inactive | inactive | inactive | inactive | inactive | Non-toxic | – | – | – | – | – | – | – | – |
| COc1cc([C@@H]2c3cc4c(cc3[C@@H](NC(=S)Nc3ccc(C(F)(F)F)cc3)[C@H]3COC(=O)[C@H]23)OCO4)cc(OC)c1OC | 14.8 | – | – | – | – | – | – | 1.96 | 16.9 | 3.56 | 56.8 | 7.58 | 8.6 | Active | 4.7 |
| CCOC(=O)c1ccc(NC(=S)N[C@@H]2c3cc4c(cc3[C@@H](c3cc(OC)c(OC)c(OC)c3)[C@H]3C(=O)OC[C@@H]32)OCO4)cc1 | > 100 | – | – | – | – | – | – | 2.37 | 64 | 5.49 | 45.4 | > 100 | 27 | – | 11.6 |
| COc1cc(NC(=S)N[C@@H]2c3cc4c(cc3[C@@H](c3cc(OC)c(OC)c(OC)c3)[C@H]3C(=O)OC[C@@H]32)OCO4)cc(OC)c1 | – | inactive | inactive | inactive | inactive | inactive | Non-toxic | – | – | – | – | – | – | – | – |
| COc1ccc(NC(=S)N[C@@H]2c3cc4c(cc3[C@@H](c3cc(OC)c(OC)c(OC)c3)[C@H]3C(=O)OC[C@@H]32)OCO4)c(OC)c1 | – | inactive | inactive | inactive | inactive | inactive | Non-toxic | – | – | – | – | – | – | – | – |
| COc1cc([C@@H]2c3cc4c(cc3[C@@H](NC(=S)Nc3ccccc3F)[C@H]3COC(=O)[C@H]23)OCO4)cc(OC)c1OC | – | – | – | – | inactive | – | – | 63.3 | > 100 | > 100 | 22.4 | > 100 | – | – | – |
| COc1cc([C@@H]2c3cc4c(cc3[C@@H](NC(=S)Nc3ccc(Cl)c(Cl)c3)[C@H]3COC(=O)[C@H]23)OCO4)cc(OC)c1OC | – | – | – | – | inactive | – | – | 14.1 | > 100 | 20 | 86.1 | 11.9 | – | – | – |
| COc1cc([C@@H]2c3cc4c(cc3[C@@H](NC(=S)Nc3ccccc3C(F)(F)F)[C@H]3COC(=O)[C@H]23)OCO4)cc(OC)c1OC | > 100 | – | – | – | – | – | – | 2.34 | 44.5 | 12.9 | 86 | 85.7 | 19 | – | 3.4 |
| COc1cc([C@@H]2c3cc4c(cc3[C@@H](NC(=S)Nc3ccc(C#N)cc3)[C@H]3COC(=O)[C@H]23)OCO4)cc(OC)c1OC | – | inactive | inactive | inactive | inactive | inactive | – | – | – | – | – | – | – | – | – |
| COc1cc(NC(=S)N[C@@H]2c3cc4c(cc3[C@@H](c3cc(OC)c(OC)c(OC)c3)[C@H]3C(=O)OC[C@@H]32)OCO4)ccc1[N+](=O)[O-] | – | inactive | inactive | inactive | inactive | inactive | Non-toxic | – | – | – | – | – | – | – | – |
